Active and inactive are the calls of the source. The rule behind the calls is not given here.

The test system of one assay is Intestine. Kind of assay: Anti-colitis activity against DSS-induced ulcerative colitis mouse model assessed as decrease in STAT-5 level in intestinal tissue at 0.2 to 0.6 mg/kg, ip treated every 72 hrs for 9 days by Western blot analysis. It counts as functional, organism-based. The conditions noted are these: dose 0.2-0.6 mg/kg, time 9.0 day. In outline: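 DSS model (2.5% in drinking water days 1–7, water days 8–9). Dosing was i.p. at 0.2 and 0.6 mg kg−1 in 50% PEG300 on days 2, 5, 8. Intestinal tissue taken at sacrifice on day 9. Lysed in RIPA with protease inhibitor and BCA-quantified, then run on SDS-PAGE/PVDF and probed for STAT1, STAT3, STAT5 and caspase-1. ECL detection.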

The test system of assay [1] is Colon. Kind of assay: Anti-colitis activity against DSS-induced ulcerative colitis mouse model assessed as increase in goblet cells in colon tissue at 0.2 to 0.6 mg/kg, ip treated every 72 hrs for 9 days by H and E staining based analysis. It counts as functional, organism-based. The following applies: dose 0.2-0.6 mg/kg, time 9.0 day. In outline: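 Colons were taken on day 9 from 2.5% DSS-fed mice (DSS days 1–7). Dosing was i.p. 0.2 or 0.6 mg kg−1 in 50% PEG300 on days 2, 5, 8. H&E-stained sections imaged at ×20 and scored for inflammatory infiltration, goblet cell depletion and crypt loss.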

Assay [2] concerns Colon. Kind of assay: Downregulation of TNF-alpha level in colon tissue of DSS-induced ulcerative colitis mouse model at 0.2 to 0.6 mg/kg, ip treated every 72 hrs for 9 days by ELISA. It counts as functional, organism-based. The conditions noted are these: dose 0.2-0.6 mg/kg, time 9.0 day. In outline:
(§1)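 Colitis induced with 2.5% DSS in drinking water on days 1–7, plain water days 8–9. Compound given i.p. at 0.2 and 0.6 mg kg−1 in 50% PEG300 on days 2, 5 and 8. Mice killed on day 9; colon tissue cytokines measured by ELISA. Mean ± s.e.m.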
In general terms: An ELISA detects its analyte on a solid surface through an enzyme-linked reagent.

Assay [3] has as its target T1, Signal transducer and activator of transcription 1 (Mus musculus) (UniProt P42225).
T1 sequence (whole entry): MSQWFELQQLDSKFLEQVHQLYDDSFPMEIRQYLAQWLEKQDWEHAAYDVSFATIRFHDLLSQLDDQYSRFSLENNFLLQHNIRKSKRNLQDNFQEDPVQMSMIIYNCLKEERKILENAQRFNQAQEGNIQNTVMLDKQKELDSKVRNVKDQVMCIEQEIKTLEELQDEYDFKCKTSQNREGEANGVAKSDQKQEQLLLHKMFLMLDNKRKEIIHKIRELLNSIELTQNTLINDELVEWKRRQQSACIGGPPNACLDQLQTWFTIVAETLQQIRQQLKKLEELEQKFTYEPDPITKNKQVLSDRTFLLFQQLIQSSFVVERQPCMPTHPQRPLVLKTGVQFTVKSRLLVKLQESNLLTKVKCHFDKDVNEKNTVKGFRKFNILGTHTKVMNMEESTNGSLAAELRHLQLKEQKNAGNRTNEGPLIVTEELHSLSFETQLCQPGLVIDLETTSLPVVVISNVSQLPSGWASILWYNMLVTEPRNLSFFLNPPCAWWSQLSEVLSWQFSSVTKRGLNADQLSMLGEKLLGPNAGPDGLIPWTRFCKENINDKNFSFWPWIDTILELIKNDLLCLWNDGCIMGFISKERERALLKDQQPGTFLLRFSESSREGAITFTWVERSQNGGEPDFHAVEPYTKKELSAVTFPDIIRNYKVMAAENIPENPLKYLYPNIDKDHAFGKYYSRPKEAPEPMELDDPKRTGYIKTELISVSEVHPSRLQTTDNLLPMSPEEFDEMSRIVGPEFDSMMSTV
Description: Inhibition of STAT1 expression in LPS-treated mouse J774.A1 cells assessed as reduction in STAT1 phosphorylation at 50 to 200 nM treated for 1 hr by Western blot analysis. The conditions noted are these: dose 50-200 nM. Format: cell-based. In outline: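 J774A.1 cells pretreated with LPS and compound, lysed in RIPA. pSTAT1, STAT1, pSTAT3, STAT3, pSTAT5 and STAT5 detected by SDS-PAGE western blot with ECL.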

In assay [4] the target is T2, Interferon-inducible protein AIM2 (Mus musculus) (UniProt Q91VJ1).
T2 sequence (whole entry): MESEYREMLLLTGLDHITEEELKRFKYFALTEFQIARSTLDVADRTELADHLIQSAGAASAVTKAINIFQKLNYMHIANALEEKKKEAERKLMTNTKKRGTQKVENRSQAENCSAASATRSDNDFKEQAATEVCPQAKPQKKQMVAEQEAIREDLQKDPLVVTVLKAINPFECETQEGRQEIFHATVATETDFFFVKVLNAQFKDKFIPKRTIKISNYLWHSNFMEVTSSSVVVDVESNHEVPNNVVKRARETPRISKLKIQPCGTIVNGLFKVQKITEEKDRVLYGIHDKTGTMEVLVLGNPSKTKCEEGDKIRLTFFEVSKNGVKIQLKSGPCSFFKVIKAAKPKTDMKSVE
Description: Inhibition of AIM2 inflammasome activation in mouse BMDM cells assessed as reduction in LPS-stimulated IL-1beta level at 50 to 200 nM pretreated for 1 hr followed by poly(dA/dT) treatment for 4 hrs by ELISA. It counts as cell-based. The conditions noted are these: dose 50-200 nM, time 5.0 hrs. In outline:
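BMDMs (RPMI 1640, 10% FBS, Glutamax, 20 ng mL−1 M-CSF) primed with 0.5 μg mL−1 LPS for 3 h, then compound for 1 h. Stimulated 4 h with FLA-ST Ultrapure 2.5 μg mL−1 (NLRC4) or poly(dA/dT) 0.25 μg mL−1 (AIM2). IL-1β measured by ELISA.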

Assay [5] concerns the target NACHT, LRR and PYD domains-containing protein 3 (Mus musculus) (UniProt Q8R4B8). Description: Inhibition of NLRP3 inflammasome activation in mouse J774.A1 cells assessed as reduction in mature IL-1beta release at 50 to 200 nM pretreated for 1 hr followed by nigericin treatment for 1 hr by Western blot analysis. It counts as cell-based. The conditions noted are these: dose 50-200 nM, time 2.0 hrs. In outline: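 J774A.1 cells, LPS 1 μg mL−1 for 5 h, compound exposure, nigericin 10 μM 1 h. RIPA lysis with protease inhibitor and BCA quantitation, then SDS-PAGE/PVDF. Blocked 5% milk, primary antibodies overnight at 4 °C, HRP secondaries, ECL detection.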

Assay [6] has the same target. Kind of assay: Inhibition of NLRP3 inflammasome activation in mouse BMDM cells assessed as reduction in LPS-stimulated IL-1beta level at 50 to 200 nM pretreated for 1 hr followed by imiquimod treatment for 2 hrs by ELISA. Format: cell-based. The following applies: dose 50-200 nM, time 3.0 hrs. In outline:
(§2)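 Bone-marrow macrophages in RPMI 1640/10% FBS/M-CSF. LPS priming at 0.5 μg mL−1 for 3 h, compound 1 h. NLRP3 then triggered by nigericin 10 μM for 0.5 h or imiquimod 900 μM for 2 h. Supernatant IL-1β by ELISA.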

Assay [7] relates to Colon. Kind of assay: Anti-colitis activity against DSS-induced ulcerative colitis mouse model assessed as decrease in IL-1beta level in colon tissue at 0.2 to 0.6 mg/kg, ip treated every 72 hrs for 9 days by ELISA. It counts as functional, organism-based. The conditions noted are these: dose 0.2-0.6 mg/kg, time 9.0 day. In outline: as §1
For assay [8], the target named is NACHT, LRR and PYD domains-containing protein 3 (Mus musculus) (UniProt Q8R4B8). Description: Inhibition of NLRP3 inflammasome activation in mouse BMDM cells assessed as reduction in LPS-stimulated IL-1beta level at 50 to 200 nM pretreated for 1 hr followed by nigericin treatment for 30 mins by ELISA. Format: cell-based. The conditions noted are these: dose 50-200 nM, time 1.5 hrs. In outline:
as §2

Sequence of NACHT, LRR and PYD domains-containing protein 3 (Mus musculus) (Q8R4B8 whole entry, the tested form may be a part): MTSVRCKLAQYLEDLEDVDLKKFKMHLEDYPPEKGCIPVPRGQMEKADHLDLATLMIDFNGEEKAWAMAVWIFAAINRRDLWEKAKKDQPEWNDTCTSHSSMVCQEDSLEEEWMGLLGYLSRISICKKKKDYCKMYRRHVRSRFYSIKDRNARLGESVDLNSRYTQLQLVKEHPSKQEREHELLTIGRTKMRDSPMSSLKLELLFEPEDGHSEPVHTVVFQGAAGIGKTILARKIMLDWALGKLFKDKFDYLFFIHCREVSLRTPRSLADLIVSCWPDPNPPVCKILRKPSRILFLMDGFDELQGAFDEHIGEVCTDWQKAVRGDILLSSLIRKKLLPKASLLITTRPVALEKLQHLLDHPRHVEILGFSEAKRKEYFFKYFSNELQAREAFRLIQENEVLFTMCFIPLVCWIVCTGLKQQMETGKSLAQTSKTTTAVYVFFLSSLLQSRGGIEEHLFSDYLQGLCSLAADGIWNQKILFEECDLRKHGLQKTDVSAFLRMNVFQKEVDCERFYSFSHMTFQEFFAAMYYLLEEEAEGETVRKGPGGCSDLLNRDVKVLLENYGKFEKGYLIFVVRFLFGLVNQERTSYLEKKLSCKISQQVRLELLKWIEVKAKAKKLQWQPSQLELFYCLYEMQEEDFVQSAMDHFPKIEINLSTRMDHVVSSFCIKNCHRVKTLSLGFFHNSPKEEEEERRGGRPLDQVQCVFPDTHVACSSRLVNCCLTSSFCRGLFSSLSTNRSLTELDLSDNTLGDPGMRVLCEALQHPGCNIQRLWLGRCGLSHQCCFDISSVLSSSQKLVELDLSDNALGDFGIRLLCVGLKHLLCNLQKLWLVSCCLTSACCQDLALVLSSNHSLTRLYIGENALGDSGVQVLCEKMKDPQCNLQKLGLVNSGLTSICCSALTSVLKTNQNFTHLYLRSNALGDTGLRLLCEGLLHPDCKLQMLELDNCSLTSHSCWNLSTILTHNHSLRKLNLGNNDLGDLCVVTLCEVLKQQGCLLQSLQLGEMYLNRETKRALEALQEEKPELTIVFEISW

Turning to `Cc1cc(/C=C/C(=O)c2ccc(C(=O)N[C@@H](Cc3ccccc3)C(=O)N[C@@H](CC(C)C)B(O)O)cc2)cc(C)c1O`, the outcome in the assay with Intestine, in the assay with Colon [1] and with Colon [7] was Active. In addition, the result in the assay on Colon [2] was inactive. Moreover, the inhibition result in assay [3], in assay [4], in [5], in assay [6] and in assay [8] was “Active” throughout.

Values taken from ChEMBL document CHEMBL5357044, “Discovery of a dual-acting inhibitor of interleukin-1β and STATs for the treatment of inflammatory bowel disease” (RSC Med Chem, 2024).
